Assay results pooled from the literature.
Lines come from different studies, so protocols differ.
Target: Dual specificity protein kinase CLK4 (CLK4, Homo sapiens, UniProt Q9HAZ1)

| SMILES | effect on | technique | tested at | remaining binding [%] |
| --- | --- | --- | --- | --- |
| CNC(=O)[C@@H]1CC[C@@H](n2c(-c3ccc4cnccc4c3)nc3ccc(C(=O)NCc4cccc(C(N)=O)c4)cc32)C1 | binding | competition with immobilised ligand | 1 µM | 100 |
| O=C(Nc1c[nH]nc1C(=O)NC1CCNCC1)c1cc(F)cc(F)c1 | binding | competition with immobilised ligand | 1 µM | 75 |
| CNCc1ccccc1-c1csc([C@@H](C)Nc2nc(C)nc3cc(OC)c(OC)cc23)c1 | cell-free assay | competition with immobilised ligand | 1 µM | 100 |
| C[C@H]1CCN(c2nccc(-c3cnn4ncccc34)n2)C1 | binding |  | 1 µM | 9.9 |
| COc1ncc2cc3ccccc3nc2c1C#N | cell-free assay | competition with immobilised ligand | 5 µM | 86 |
| F[C@@H]1CCN(c2nccc(-c3cnn4ncccc34)n2)C1 | binding |  | 1 µM | 60 |
| c1cncc(-c2cccc(Nc3nccc(NC4CCCCC4)n3)c2)c1 | binding | competition with immobilised ligand | 10 µM | 1 |
| Cn1cc(Cl)c2c(Oc3c(F)cc(Nc4cc(Cl)nc(N)n4)cc3F)ccnc21 | cell-free assay | competition with immobilised ligand | 0.1 µM | 100 |
| Nc1ncc2c(n1)-c1c([nH]c3ccc(C#CC4CC4)cc13)CCCC2 | binding | competition with immobilised ligand | 1 µM | 76 |
| COc1cnc(Nc2cccc(S(N)(=O)=O)c2)nc1N1CCN(c2ccccc2)C(=O)C1 | binding | competition with immobilised ligand | 1 µM | 93 |
| CN(C)c1nccc(-c2cnn3ncccc23)n1 | binding |  | 1 µM | 5.9 |
| Cc1nc(N2CC[C@@H](O)C2)ncc1-c1cc(C(F)(F)F)cc2[nH]ncc12 | binding | competition with immobilised ligand | 1 µM | 92 |
| CN(c1nccc(-c2cnn3ncccc23)n1)C1CC1 | binding |  | 1 µM | 70 |
| O=C(N1CCS(=O)(=O)CC1)N1C[C@H](c2ccc(OC(F)(F)F)cc2)C[C@H](c2nc(C3CC3)no2)C1 | cell-free assay | competition with immobilised ligand | 1 µM | 100 |
| N[C@@H]1CCN(c2nccc(-c3cnn4ncccc34)n2)C1 | binding |  | 1 µM | 25 |
| O=C(NCCCN1CCOCC1)c1ccc(Nc2nccc(-c3cc4ccccc4s3)n2)cc1 | binding | competition with immobilised ligand | 1 µM | 11 |
| Cc1cnn2ncc(-c3ccnc(N(C)C)n3)c2c1 | binding |  | 1 µM | 9.7 |
| O=C(NCCCN1CCOCC1)c1ccc(Nc2ncc(Cl)c(-c3ccc(Cl)s3)n2)cc1 | binding | competition with immobilised ligand | 1 µM | 1.6 |
| Cc1c(C(=O)O)cc(-c2ccc(C3CCNCC3)cc2)c2ccc(-c3ccc(C(F)(F)F)cc3)cc12 | binding | competition with immobilised ligand | 1 µM | 100 |
| O=C(c1ccc(Nc2ncc(Cl)c(-c3cc4ccccc4s3)n2)cc1)N1CCC(N2CCCC2)CC1 | binding | competition with immobilised ligand | 1 µM | 0 |
| O=S(=O)(NC1CCC(c2cc(F)ccc2F)(S(=O)(=O)c2ccc(Cl)cc2)CC1)C(F)(F)F (stereo not shown) | cell-free assay | competition with immobilised ligand | 1 µM | 84 |
| CCN1CCN(Cc2ccc(C(=O)Nc3ccc(C)c(Oc4ccc5c(c4)CC(=O)N5)c3)cc2C(F)(F)F)CC1 | binding | competition with immobilised ligand | 1 µM | 94 |
